Tests used:
H9 = assay: Inhibition of HIV-1 replication in H9 cells infected with three different concentrations of HIV IIIB strain; type: functional, cell-based; settings: Homo sapiens
In short: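 H9 cells infected at three HIV IIIB inoculum levels, then exposed to 3-5 compound concentrations for 5 days. Fresh media and compound replaced on day 3. p24 antigen in culture media measured by ELISA on the final day, mean OD with n = 4 per dose. IC50 found for at least two viral doses, over 3-5 individual assays.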

Protein Tat = molecular target: T1, Protein Tat (Human immunodeficiency virus type 1 group M subtype B (isolate PCV12)(HIV-1), UniProt P04326); assay: Inhibition of HIV-1 nuclear regulatory protein Tat; design: species or system Human immunodeficiency virus type 1 (CLONE 12)
T1 sequence (P04326 whole entry): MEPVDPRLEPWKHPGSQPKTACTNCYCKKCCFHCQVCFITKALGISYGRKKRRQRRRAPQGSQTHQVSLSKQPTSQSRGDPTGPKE
In short: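 SW480 cells co-transfected with an HIV-1 LTR-driven CAT reporter plasmid and an SV40 promoter-driven Tat plasmid. Cells incubated with dose-ranged compound for 48 h. Tat-induced expression read out as CAT enzyme activity. IC50 and 95% confidence intervals taken from percent-inhibition dose-response curves over 3-5 runs. Counter-screen used an SV40 promoter-driven CAT plasmid (Tat-independent).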

[1] = Therapeutic index against HIV-1 whole cell assay was determined, expressed as the ratio of IC50s of cell cytotoxicity to that of HIV replication; settings: human immunodeficiency virus 1, HIV-1 whole cell assay; read-out: Therapeutic index
In short: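 Cytotoxicity: uninfected H9 cells incubated 5 days with the same compound concentrations as the antiviral assay, viable cells counted by trypan blue exclusion. Ratio taken of the cytotoxic IC50 to the IC50 for HIV IIIB replication (p24 ELISA, 5 days, medium and compound renewed day 3).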

SMILES	IC50 (H9)	IC50 (Protein Tat)	selectivity ratio [1]
O=C1CN=C(c2ccc[nH]2)c2cc(Cl)ccc2N1	600 nM	4000 nM	5.9
C[C@]12CCC3C(CC[C@]45OC4C(O)=C(C(N)=O)C[C@]35C)C1CC[C@@H]2O (stereo not given in full)	1200 nM	14300 nM	6.5
CC(=O)O[C@H]1CCC2C3CC[C@]45O[C@H]4C(O)=C(C(N)=O)C[C@]5(C)C3CC[C@@]21C (stereo not given in full)	2400 nM	2600 nM	1.6
C[C@]12CC[C@H]3[C@@H](CC[C@]45OC4C(=O)C(S(C)(=O)=O)C[C@]35C)[C@@H]1CC[C@@H]2O (stereo not given in full)	1400 nM	8400 nM	3.9
CC(=O)O[C@H]1CC[C@H]2[C@@H]3CC[C@]45OC4C(=O)C(S(C)(=O)=O)C[C@]5(C)[C@H]3CC[C@]12C (stereo not given in full)	300 nM	2600 nM	4.3

From ChEMBL document CHEMBL1126798, “Keto/enol epoxy steroids: a new structural class of HIV-1 Tat inhibitors” (J Med Chem, 1993)
